Experimental data as given in ChEMBL document CHEMBL4334446, “Evaluating the effects of fluorine on biological properties and metabolic stability of some antitubulin 3-substituted 7-phenyl-pyrroloquinolinones” (Eur J Med Chem, 2019).

How the values were obtained:
HT-29 = test: Growth inhibition of human HT-29 cells incubated for 72 hrs by MTT assay; type: functional; settings: HT-29, 72 h
[1] = Metabolic stability in human liver microsomes assessed as parent compound decline at 10 uM incubated for 60 mins in absence of NADPH by HPLC analysis; type: ADME, Microsome; settings: read-out: Drug degradation
In short: (§1)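 Compound (10 µM) was incubated 0 or 60 min at 37 °C with pooled HLMs (1 mg/mL), with or without 1 mM NADPH, or in buffer only (0.1 M KH2PO4 pH 7.4). Reactions were stopped with ice-cold acetonitrile. Remaining parent was measured by HPLC-fluorescence relative to 0 min; mean ± SD, n = 3.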

A-375 = test: Growth inhibition of human A375 cells incubated for 72 hrs by MTT assay; type: functional; settings: A-375, 72 h
A2058 = test: Growth inhibition of human A2058 cells incubated for 72 hrs by MTT assay; type: functional; settings: A2058, 72 h
Tubulin = Tubulin (Bos taurus, UniProt Q6B856+Q862L2+Q862F3); test: Inhibition of bovine brain tubulin polymerization preincubated for 15 mins followed by GTP addition and measured for 20 mins by turbidimetry-based spectrophotometric method
In short: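 Bovine brain tubulin (10 µM) was preincubated with varying compound concentrations in 0.8 M monosodium glutamate, pH 6.6, for 15 min at 30 °C, then cooled to 0 °C. GTP was added to 0.4 mM final and the mix warmed to 30 °C. Turbidity was followed at 350 nm. IC50 = concentration inhibiting extent of assembly 50% after 20 min.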

[2] = Growth inhibition of human DND41 cells incubated for 72 hrs by MTT assay; type: functional; settings: DND41, 72 h
In short: (§2)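 Leukemia lines were grown in RPMI-1640; the CEM^Vbl-100 medium also contained 100 ng/mL vinblastine. Cells were seeded at 8 × 10³ per well and left 18 h at 37 °C, 5% CO2. Medium was then replaced with fresh medium holding graded compound concentrations (DMSO stocks), in triplicate, for 72 h. Viability was read by MTT, and GI50 = concentration inhibiting proliferation 50%.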

RS4-11 = test: Growth inhibition of human RS4:11 cells incubated for 72 hrs by MTT assay; type: functional; settings: RS4-11, 72 h; in short: as §2
Tubulin (Bos taurus) = Tubulin (Bos taurus) (UniProt Q6B856+Q862L2+Q862F3); test: Inhibition of [3H]colchicine binding to bovine brain tubulin at 5 uM relative to control
In short: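 Bovine brain tubulin at 1 µM was incubated with 5 µM [3H]colchicine and the test compound at 5 µM. Inhibition of colchicine binding was measured relative to a control.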

MDA-MB-468 = test: Growth inhibition of human MDA-MB-468 cells incubated for 72 hrs by MTT assay; type: functional; settings: MDA-MB-468, 72 h
HL-60 = test: Growth inhibition of human HL60 cells incubated for 72 hrs by MTT assay; type: functional; settings: HL-60, 72 h; in short: as §2
[3] = Metabolic stability in human liver microsomes assessed as parent compound decline at 10 uM incubated for 60 mins in presence of NADPH by HPLC analysis; type: ADME, Microsome; settings: read-out: Drug degradation; in short: as §1
HeLa = test: Growth inhibition of human HeLa cells incubated for 72 hrs by MTT assay; type: functional
MDA-MB-231 = test: Growth inhibition of human MDA-MB-231 cells incubated for 72 hrs by MTT assay; type: functional; settings: MDA-MB-231, 72 h
Jurkat = test: Growth inhibition of human Jurkat cells incubated for 72 hrs by MTT assay; type: functional; in short: as §2
MCF7 = test: Growth inhibition of human MCF7 cells incubated for 72 hrs by MTT assay; type: functional; settings: MCF7, 72 h
[4] = Selectivity ratio of GI50 for PHA-stimulated human PBL cells to GI50 for human CEM cells incubated for 72 hrs by MTT assay
In short: (§3)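 Leukemia cells (CEM, DND-41, Jurkat) were grown in RPMI-1640 at 8×10³ cells/well and left 18 h. Donor PBL were gradient-separated, held overnight, and non-adherent cells set at 5×10^5 cells/mL with 2.5 µg/mL PHA. Both were exposed 72 h at 37 °C to graded compound concentrations, read by MTT. The ratio is PBL GI50 over leukemia GI50.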

[5] = Selectivity ratio of GI50 for PHA-stimulated human PBL cells to GI50 for human DND41 cells incubated for 72 hrs by MTT assay; in short: as §3
[6] = Selectivity ratio of GI50 for human PBL cells to GI50 for human Jurkat cells incubated for 72 hrs by MTT assay
In short: as §3, with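 “overnight in RPMI-1640/10% FBS,” for “overnight,”, “without PHA (resting).” for “with 2.5 µg/mL PHA.”, “h” for “h at 37 °C”, “graded” for “graded compound”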

CCRF-CEM = test: Growth inhibition of human CEM cells incubated for 72 hrs by MTT assay; type: functional; in short: as §2
[7] = Growth inhibition of multidrug-resistant human CEM/VBL100 cells incubated for 72 hrs by MTT assay; type: functional; settings: CEM/VBL100, 72 h; in short: as §2
[8] = Selectivity ratio of GI50 for human PBL cells to GI50 for human DND41 cells incubated for 72 hrs by MTT assay
In short: as §3, with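 “overnight in RPMI-1640/10% FBS,” for “overnight,”, “without PHA (resting).” for “with 2.5 µg/mL PHA.”, “h” for “h at 37 °C”, “graded” for “graded compound”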

[9] = Growth inhibition of PHA-stimulated human PBL cells incubated for 72 hrs by MTT assay; type: cell-based; settings: PHA-stimulated PBL cells (peripheral blood lymphocytes)
In short: (§4)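 PBL from healthy donors were isolated on a Lymphoprep gradient, held overnight in RPMI-1640 with 10% FBS, and the non-adherent cells resuspended at 5 × 10^5 cells/mL. Proliferating cultures got 2.5 µg/mL PHA; resting cultures got none. Compound was added at several concentrations for 72 h and viability read by MTT. GI50 reported as mean ± SEM of three experiments.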

[10] = Growth inhibition of human PBL cells incubated for 72 hrs by MTT assay; type: cell-based; settings: PBL cells (peripheral blood lymphocytes); in short: as §4
[11] = Selectivity ratio of GI50 for human PBL cells to GI50 for human CEM cells incubated for 72 hrs by MTT assay; type: functional
In short: as §3, with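 “overnight in RPMI-1640/10% FBS,” for “overnight,”, “without PHA (resting).” for “with 2.5 µg/mL PHA.”, “h” for “h at 37 °C”, “graded” for “graded compound”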

[12] = Selectivity ratio of GI50 for PHA-stimulated human PBL cells to GI50 for human Jurkat cells incubated for 72 hrs by MTT assay; in short: as §3
[13] = Time-dependent metabolic stability in human liver microsomes at 10 uM incubated for 30 mins in presence of NADPH by HPLC analysis; type: ADME, Microsome; settings: 0.5 h
In short: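 Pooled mixed-gender HLMs (0.5 mg/mL) plus 1 mM NADPH in 0.1 M KH₂PO₄ pH 7.4, compound 10 μM final, 37 °C. Reaction started with microsomes after 3-min equilibration. Stopped with ice-cold acetonitrile at 0, 2, 5, 15, 30 min, then HPLC-fluorescence of supernatant. Percent remaining vs 0 min (mean ± SD, n = 3). Half-life = 0.693/k from linear regression of Ln % remaining vs time.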

[14] = Metabolic stability in human liver microsomes at 10 uM incubated for 15 mins in presence of NADPH and non-selective CYP inhibitor quercetin by HPLC analysis; type: ADME, Microsome; settings: 0.25 h
In short: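 Compound (10 µM) was incubated 0 and 15 min at 37 °C with pooled HLMs and 1 mM NADPH in 0.1 M KH2PO4 pH 7.4, with or without 100 µM quercetin. Parent remaining was measured by HPLC-fluorescence relative to 0 min; mean ± SD, n = 3.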

[15] = Metabolic stability in human liver microsomes assessed as half life at 10 uM incubated for 30 mins in presence of NADPH by HPLC analysis; type: ADME, Microsome
In short: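 Compound (10 µM) was incubated at 37 °C with 0.5 mg/mL pooled HLMs and 1 mM NADPH in 0.1 M KH2PO4 pH 7.4, sampled at 0, 2, 5, 15 and 30 min. Controls without NADPH, or buffer only, ran 0 and 30 min. Parent was quantified by HPLC-fluorescence as % of the 0 min level, n = 3. t1/2 = 0.693/k, with k from regression of ln % remaining versus time.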

[16] = Stability in phosphate buffer at pH 7.4 at 10 uM incubated for 30 mins by HPLC analysis; type: physicochemical; settings: pH 7.4, 0.5 h
In short: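 No microsomes or NADPH: compound (10 μM final) held in 0.1 M KH₂PO₄ pH 7.4 at 37 °C. Samples taken at 0 and 30 min, quenched with ice-cold acetonitrile, centrifuged, analysed by HPLC with fluorescence detection. Percent parent remaining relative to 0 min; mean ± SD, n = 3.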

[17] = Metabolic stability in human liver microsomes at 10 uM incubated for 30 mins in phosphate buffer at pH 7.4 by HPLC analysis; type: ADME, Microsome; settings: pH 7.4, 0.5 h
In short: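 Test compound (10 μM, final) incubated at 37 °C with pooled mixed-gender HLMs (0.5 mg/mL) in 0.1 M KH₂PO₄ pH 7.4 without NADPH. Sampled at 0 and 30 min, quenched with ice-cold acetonitrile, centrifuged, supernatant analysed by HPLC with fluorescence detection (ex 344/em 493 nm). Percent remaining calculated from peak area relative to 0 min; mean ± SD, n = 3.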

Structure (SMILES) | GI50 (HT-29) [nM] | metabolised at 1 h, 10 µM [1] [%] | GI50 (A-375) [nM] | GI50 (A2058) [nM] | IC50 (Tubulin) [nM] | GI50 [2] [nM] | GI50 (RS4-11) [nM] | inhibition (Tubulin (Bos taurus)) [%] | GI50 (MDA-MB-468) [nM] | GI50 (HL-60) [nM] | metabolised at 1 h, 10 µM [3] [%] | GI50 (HeLa) [nM] | GI50 (MDA-MB-231) [nM] | GI50 (Jurkat) [nM] | GI50 (MCF7) [nM] | RatioGI50 [4] | RatioGI50 [5] | RatioGI50 [6] | GI50 (CCRF-CEM) [nM] | GI50 [7] [nM] | further results
O=C(c1ccccc1F)n1ccc2c3c(=O)cc(-c4ccccc4)[nH]c3ccc21 | 26.6 | 20 | 332 | 322 | 1300 | 240 | 120 | 34 | 70 | 276 | 20 | 9.3 | 3030 | 53.7 | 1080 |  |  |  |  |  | 
O=C(c1ccccc1)n1ccc2c3c(=O)cc(-c4ccccc4)[nH]c3ccc21 | 0.1 | 20 |  |  |  |  | 0.3 |  |  | 2 | 20 | 0.2 |  | 16 | 0.2 | 10000 - 30000 | 10000 - 30000 | 10000 - 30000 | 2.5 | 3.1 | RatioGI50 [8]: 10000 - 30000; GI50 at 72 h [9]: 2700 nM; GI50 at 72 h [10]: > 100000 nM; RatioGI50 [11]: 10000 - 30000; RatioGI50 [12]: 10000 - 30000
CCn1ccc2c3c(=O)cc(-c4cccc(F)c4)[nH]c3ccc21 | 0.9 |  | 11.4 | 3.5 | 780 to 840 | 0.13 | 0.07 | 83 | 15 | 0.08 |  | 0.7 | 69 | 0.11 | 52.7 | 10000 - 30000 | 10000 - 30000 | 10000 - 30000 | 2.2 | 0.8 | Stability [13]: Unstable; Stability [14]: Stable; half-life at 10 µM [15]: 11.8 min; RatioGI50 [8]: 10000 - 30000; GI50 at 72 h [9]: 10800 nM; Stability [16]: Stable; Stability [17]: Stable; GI50 at 72 h [10]: 31300 nM; RatioGI50 [11]: 10000 - 30000; RatioGI50 [12]: 10000 - 30000
